For assay [1], the target named is T1, IgG receptor FcRn large subunit p51 (Homo sapiens, UniProt P55899). The assay is described as follows: Binding affinity to human FcRn at pH 6 by surface plasmon resonance assay. An outline of the steps:
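Soluble human FcRn coupled to the dextran surface of a CM5 chip; peptide dilutions flowed over the chip. The equilibrium response at each dilution was plotted against concentration and fitted to a steady-state affinity model to give Kd.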

Assay [2] deals with T1, IgG receptor FcRn large subunit p51. The assay can be described thus: Inhibition of human IgG binding to soluble human FcRn by ELISA. In short, it runs like this:
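Biotinylated soluble human FcRn immobilized on neutravidin plates, incubated with hIgG (3 nM, constant) and peptide at varying concentrations for 2 h at 37 °C. After washing, bound hIgG detected with peroxidase-conjugated hIgG-specific Fab fragments.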

Some results are limits rather than exact numbers.

T1 sequence (P55899 whole entry): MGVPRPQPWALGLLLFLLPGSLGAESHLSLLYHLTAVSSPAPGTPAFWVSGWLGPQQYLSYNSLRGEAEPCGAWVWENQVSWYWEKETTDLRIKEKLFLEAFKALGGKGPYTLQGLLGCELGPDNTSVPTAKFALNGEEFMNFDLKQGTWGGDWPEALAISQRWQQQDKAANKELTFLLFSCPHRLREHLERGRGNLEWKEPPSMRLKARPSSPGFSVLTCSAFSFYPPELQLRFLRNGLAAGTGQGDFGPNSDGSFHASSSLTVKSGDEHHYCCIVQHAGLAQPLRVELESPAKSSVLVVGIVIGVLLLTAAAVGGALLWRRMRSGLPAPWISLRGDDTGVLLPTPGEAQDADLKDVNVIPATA

`CC(C)C[C@H](NC(=O)CNC(=O)CNC(=O)[C@H](Cc1ccccc1)NC(=O)[C@H](Cc1cnc[nH]1)NC(=O)CNC(=O)[C@@H](NC(=O)[C@H](CCS)NC(=O)[C@H](Cc1ccccc1)NC(=O)[C@H](CCCNC(=N)N)NC(=O)[C@@H](N)CCC(N)=O)[C@@H](C)O)C(=O)N[C@@H](Cc1ccc(O)cc1)C(=O)N1CCC[C@H]1C(=O)N[C@H](C(=O)N[C@@H](CC(N)=O)C(=O)NCC(=O)N1CCC[C@H]1C(=O)O)C(C)(C)S` showed a Kd in assay [1] of 2.1 µM.

With `CC(C)C[C@H](NC(=O)[C@@H](Cc1ccccc1)NC(=O)CNC(=O)[C@H](Cc1ccccc1)NC(=O)[C@H](Cc1cnc[nH]1)NC(=O)CNC(=O)[C@@H](NC(=O)[C@@H](NC(=O)[C@H](Cc1ccccc1)NC(=O)[C@H](CCCNC(=N)N)NC(=O)[C@@H](N)CCC(N)=O)C(C)(C)S)[C@@H](C)O)C(=O)N[C@@H](Cc1ccc(O)cc1)C(=O)N1CCC[C@H]1C(=O)N[C@@H](CS)C(=O)N[C@@H](CC(N)=O)C(=O)NCC(=O)N1CCC[C@H]1C(=O)O`, the Kd in assay [1] was 1.7 µM. This Kd and that of the compound before are within 1.5-fold of each other.

`CC(C)C[C@H](NC(=O)CNC(=O)[C@H]1CCCN1C(=O)[C@H](Cc1ccccc1)NC(=O)[C@H](Cc1cnc[nH]1)NC(=O)CNC(=O)[C@@H](NC(=O)[C@@H](NC(=O)[C@H](Cc1ccccc1)NC(=O)[C@H](CCCN=C(N)N)NC(=O)[C@@H](N)CCC(N)=O)C(C)(C)S)[C@@H](C)O)C(=O)N[C@@H](Cc1ccc(O)cc1)C(=O)N1CCC[C@H]1C(=O)N[C@@H](CS)C(=O)N[C@@H](CC(N)=O)C(=O)NCC(=O)N1CCC[C@H]1C(=O)O` showed an IC50 in assay [2] of 5 µM. In assay [2], `CC(C)C[C@H](NC(=O)[C@H]1CCCN1C(=O)[C@H]1CCCN1C(=O)[C@H](Cc1ccccc1)NC(=O)[C@H](Cc1cnc[nH]1)NC(=O)CNC(=O)[C@@H](NC(=O)[C@@H](NC(=O)[C@H](Cc1ccccc1)NC(=O)[C@H](CCCNC(=N)N)NC(=O)[C@@H](N)CCC(N)=O)C(C)(C)S)[C@@H](C)O)C(=O)N[C@@H](Cc1ccc(O)cc1)C(=O)N1CCC[C@H]1C(=O)N[C@@H](CS)C(=O)N[C@@H](CC(N)=O)C(=O)NCC(=O)N1CCC[C@H]1C(=O)O` returned an IC50 of 21 µM.

In turn, `CC(C)C[C@@H](C(=O)N[C@@H](Cc1ccc(O)cc1)C(=O)N1CCC[C@H]1C(=O)N[C@@H](CS)C(N)=O)N(C)C(=O)CN(C)C(=O)CNC(=O)[C@H](Cc1ccccc1)NC(=O)[C@H](Cc1csc[n+]1C)NC(=O)CNC(=O)[C@@H](NC(=O)[C@@H](NC(=O)[C@H](Cc1ccccc1)NC(=O)[C@@H](N)CCCN=C(N)N)C(C)(C)S)[C@@H](C)O` had an IC50 in assay [2] of 2.4 µM. Still for that read-out and setting: with `CC(C)C[C@H](NC(=O)CNC(=O)[C@@H](CCCN=C(N)N)NC(=O)[C@H](Cc1ccccc1)NC(=O)[C@H](Cc1cnc[nH]1)NC(=O)CNC(=O)[C@@H](NC(=O)[C@@H](NC(=O)[C@H](Cc1ccccc1)NC(=O)[C@H](CCCN=C(N)N)NC(=O)[C@@H](N)CCC(N)=O)C(C)(C)S)[C@@H](C)O)C(=O)N[C@@H](Cc1ccc(O)cc1)C(=O)N1CCC[C@H]1C(=O)N[C@@H](CS)C(=O)N[C@@H](CC(N)=O)C(=O)NCC(=O)N1CCC[C@H]1C(=O)O` the figure was 4.1 µM. The same measure, in the same setting: with `CC(C)C[C@H](NC(=O)[C@H]1CCCN1C(=O)CNC(=O)[C@H](Cc1ccccc1)NC(=O)[C@H](Cc1cnc[nH]1)NC(=O)CNC(=O)[C@@H](NC(=O)[C@@H](NC(=O)[C@H](Cc1ccccc1)NC(=O)[C@H](CCCNC(=N)N)NC(=O)[C@@H](N)CCC(N)=O)C(C)(C)S)[C@@H](C)O)C(=O)N[C@@H](Cc1ccc(O)cc1)C(=O)N1CCC[C@H]1C(=O)N[C@@H](CS)C(=O)N[C@@H](CC(N)=O)C(=O)NCC(=O)N1CCC[C@H]1C(=O)O` the figure was 1.4 µM. Still for that read-out and setting: with `CC(C)C[C@H](NC(=O)CNC(=O)CNC(=O)[C@H](Cc1c[nH]c2ccccc12)NC(=O)[C@H](Cc1cnc[nH]1)NC(=O)CNC(=O)[C@@H](NC(=O)[C@@H](NC(=O)[C@H](Cc1ccccc1)NC(=O)[C@H](CCCN=C(N)N)NC(=O)[C@@H](N)CCC(N)=O)C(C)(C)S)[C@@H](C)O)C(=O)N[C@@H](Cc1ccc(O)cc1)C(=O)N1CCC[C@H]1C(=O)N[C@@H](CS)C(=O)N[C@@H](CC(N)=O)C(=O)NCC(=O)N1CCC[C@H]1C(=O)O` the figure was 26 µM. In assay [2], `CC(C)C[C@H](NC(=O)CNC(=O)CNC(=O)[C@H](Cc1ccccc1)NC(=O)[C@H](Cc1cnc[nH]1)NC(=O)CNC(=O)[C@@H](NC(=O)[C@H](CCCCN)NC(=O)[C@H](Cc1ccccc1)NC(=O)[C@H](CCCNC(=N)N)NC(=O)[C@@H](N)CCC(N)=O)[C@@H](C)O)C(=O)N[C@@H](Cc1ccc(O)cc1)C(=O)N1CCC[C@H]1C(=O)N[C@@H](CC(=O)O)C(=O)N[C@@H](CC(N)=O)C(=O)NCC(=O)N1CCC[C@H]1C(=O)O` gave an IC50 of 60 µM. Same read-out and setting: with `CC(C)C[C@H](NC(=O)CNC(=O)[C@@H](Cc1cnc[nH]1)NC(=O)[C@H](Cc1ccccc1)NC(=O)[C@H](Cc1cnc[nH]1)NC(=O)CNC(=O)[C@@H](NC(=O)[C@@H](NC(=O)[C@H](Cc1ccccc1)NC(=O)[C@H](CCCNC(=N)N)NC(=O)[C@@H](N)CCC(N)=O)C(C)(C)S)[C@@H](C)O)C(=O)N[C@@H](Cc1ccc(O)cc1)C(=O)N1CCC[C@H]1C(=O)N[C@@H](CS)C(=O)N[C@@H](CC(N)=O)C(=O)NCC(=O)N1CCC[C@H]1C(=O)O` the figure was 3.6 µM. Same read-out and setting: with `CC(C)C[C@H](NC(=O)CN1CCC[C@@H](NC(=O)[C@H](Cc2ccccc2)NC(=O)[C@H](Cc2cnc[nH]2)NC(=O)CNC(=O)[C@@H](NC(=O)[C@@H](NC(=O)[C@H](Cc2ccccc2)NC(=O)[C@@H](N)CCCN=C(N)N)C(C)C)[C@@H](C)O)C1=O)C(=O)N[C@@H](Cc1ccc(O)cc1)C(=O)N1CCC[C@H]1C(=O)N[C@@H](C)C(=O)O` the figure was 38 µM; with `CC(C)C[C@H](NC(=O)CNC(=O)CNC(=O)[C@H](Cc1ccccn1)NC(=O)[C@H](Cc1cnc[nH]1)NC(=O)CNC(=O)[C@@H](NC(=O)[C@@H](NC(=O)[C@H](Cc1ccccc1)NC(=O)[C@H](CCCNC(=N)N)NC(=O)[C@@H](N)CCC(N)=O)C(C)(C)S)[C@@H](C)O)C(=O)N[C@@H](Cc1ccc(O)cc1)C(=O)N1CCC[C@H]1C(=O)N[C@@H](CS)C(=O)N[C@@H](CC(N)=O)C(=O)NCC(=O)N1CCC[C@H]1C(=O)O`, 90 µM.

In assay [2], `CC(C)C[C@H](NC(=O)[C@H]1CSC2C[C@@H](NC(=O)[C@H](Cc3ccccc3)NC(=O)[C@H](Cc3cnc[nH]3)NC(=O)CNC(=O)[C@@H](NC(=O)[C@H](NC(=O)[C@H](Cc3ccccc3)NC(=O)[C@@H](N)CCCNC(=N)N)C(C)(C)S)[C@@H](C)O)C(=O)N21)C(=O)N[C@@H](Cc1ccc(O)cc1)C(=O)N1CCC[C@H]1C(=O)N[C@@H](CS)C(=O)O` (stereo not given in full) displayed an IC50 of 23 µM. This IC50 lies about 3.9-fold lower than the previous one. `CC(C)C[C@H](NC(=O)Cc1ccc(NC(=O)[C@H](Cc2ccccc2)NC(=O)[C@H](Cc2cnc[nH]2)NC(=O)CNC(=O)[C@@H](NC(=O)[C@@H](NC(=O)[C@H](Cc2ccccc2)NC(=O)[C@@H](N)CCCN=C(N)N)C(C)(C)S)[C@@H](C)O)cc1)C(=O)N[C@@H](Cc1ccc(O)cc1)C(=O)N1CCC[C@H]1C(=O)N[C@@H](CS)C(=O)O`: the IC50 in assay [2] was greater than 125 µM. Still for that read-out and setting: with `CC(C)C[C@H](NC(=O)CNC(=O)CNC(=O)[C@H](Cc1ccccc1)NC(=O)[C@H](Cc1cnc[nH]1)NC(=O)CNC(=O)[C@@H](NC(=O)[C@@H](NC(=O)[C@H](Cc1ccccc1)NC(=O)[C@@H](N)CCCN=C(N)N)C(C)(C)S)[C@@H](C)O)C(=O)N[C@@H](Cc1ccc(O)cc1)C(=O)N1CCC[C@H]1C(=O)N[C@@H](CS)C(=O)O` the figure was 2 µM.

Source of the values: ChEMBL document CHEMBL1150419, “Structure-activity relationships of a peptide inhibitor of the human FcRn:human IgG interaction” (Bioorg Med Chem, 2008).
